According to ChEMBL document CHEMBL3352168, “Potent, orally available, selective COX-2 inhibitors based on 2-imidazoline core” (Eur J Med Chem, 2014):

Assays:
[1] = target: T1, Prostaglandin G/H synthase 1 (Ovis aries) (UniProt P05979); assay: Inhibition of ovine COX1 using fluorometric substrate at 100 uM by fluorescent inhibitor screening assay
T1 sequence (whole entry): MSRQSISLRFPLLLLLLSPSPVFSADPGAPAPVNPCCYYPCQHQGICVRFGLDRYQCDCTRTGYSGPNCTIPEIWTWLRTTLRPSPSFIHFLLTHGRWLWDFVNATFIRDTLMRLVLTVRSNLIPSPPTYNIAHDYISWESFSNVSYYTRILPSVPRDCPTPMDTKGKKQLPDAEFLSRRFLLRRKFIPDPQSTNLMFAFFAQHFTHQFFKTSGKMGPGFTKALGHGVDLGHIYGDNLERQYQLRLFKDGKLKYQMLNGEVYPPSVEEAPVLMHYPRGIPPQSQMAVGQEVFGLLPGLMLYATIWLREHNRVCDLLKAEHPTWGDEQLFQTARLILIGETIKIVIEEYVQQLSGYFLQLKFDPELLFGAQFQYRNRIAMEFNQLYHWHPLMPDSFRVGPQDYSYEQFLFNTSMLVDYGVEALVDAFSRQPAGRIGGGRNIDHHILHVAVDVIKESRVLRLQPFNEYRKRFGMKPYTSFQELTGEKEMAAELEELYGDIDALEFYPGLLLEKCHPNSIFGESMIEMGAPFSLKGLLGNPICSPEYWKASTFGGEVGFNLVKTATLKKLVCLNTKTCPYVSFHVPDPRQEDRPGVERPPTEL

[2] = target: T2, Prostaglandin G/H synthase 2 (Homo sapiens, UniProt P35354); assay: Inhibition of human recombinant COX2 using fluorometric substrate by fluorescent inhibitor screening assay
T2 sequence (P35354 whole entry): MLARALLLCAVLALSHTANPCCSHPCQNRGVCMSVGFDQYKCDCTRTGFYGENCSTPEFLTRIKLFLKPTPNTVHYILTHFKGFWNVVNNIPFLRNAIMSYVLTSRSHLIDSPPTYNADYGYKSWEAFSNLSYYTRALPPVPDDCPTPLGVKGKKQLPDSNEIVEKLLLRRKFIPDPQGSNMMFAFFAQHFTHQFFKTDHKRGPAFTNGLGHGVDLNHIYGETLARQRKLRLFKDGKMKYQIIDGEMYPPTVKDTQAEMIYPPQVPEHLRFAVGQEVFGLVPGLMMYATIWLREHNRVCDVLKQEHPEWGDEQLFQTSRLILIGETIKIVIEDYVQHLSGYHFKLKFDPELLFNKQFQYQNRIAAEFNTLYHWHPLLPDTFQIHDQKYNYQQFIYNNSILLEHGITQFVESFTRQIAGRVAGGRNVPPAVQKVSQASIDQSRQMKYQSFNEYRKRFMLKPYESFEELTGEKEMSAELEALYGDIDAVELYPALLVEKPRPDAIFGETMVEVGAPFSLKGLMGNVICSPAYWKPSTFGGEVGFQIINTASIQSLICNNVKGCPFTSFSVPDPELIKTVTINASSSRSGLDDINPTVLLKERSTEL
Method in brief: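 Human recombinant COX-2 in 100 mM Tris-HCl pH 8.0 with heme and ADHP fluorometric substrate; inhibitor added at final […] (units as printed) from DMSO stocks; reaction started with arachidonic acid, 2 min at room temperature. Resorufin fluorescence read at ex 535/em 590 nm; % inhibition vs no-inhibitor activity; IC50 from concentration–inhibition curve, triplicate determinations.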

Row | SMILES | inhibition [1] [%] | IC50 [2] [µM]
1 | COc1cc(C2=NCCN2c2ccc(S(C)(=O)=O)cc2)ccc1F | -4.3 | > 10
2 | CC1CN(c2ccc(S(C)(=O)=O)cc2)C(c2cccc(Br)c2)=N1 (racemic) | 11.1 | > 10
3 | COc1cc(C2=NCCN2c2ccc(S(N)(=O)=O)cc2)ccc1F |  | > 10
4 | COc1ccc(C2=NCCN2c2ccc(S(N)(=O)=O)cc2)cc1F | -5.5 | 9.5
5 | CS(=O)(=O)c1ccc(N2CCN=C2c2ccc(Cl)c(C(F)(F)F)c2)cc1 | 4.7 | 3.6
6 | CC1CN(c2ccc(S(C)(=O)=O)cc2)C(c2ccc(F)cc2)=N1 (racemic) | 6.3 | > 10
7 | CC1CN(c2ccc(S(N)(=O)=O)cc2)C(c2cccc(Br)c2)=N1 (racemic) | 20.2 | > 10
8 | CC1CN(c2ccc(S(N)(=O)=O)cc2)C(c2ccc(F)cc2)=N1 (racemic) | 5.5 | > 10
9 | NS(=O)(=O)c1ccc(N2CCN=C2c2cccc(Cl)c2)cc1 | -8 | 2.5

Now from value to molecule:

Row | inhibition [1] [%] | IC50 [2] [µM] | SMILES
10 | 9.2 | > 10 | CS(=O)(=O)c1ccc(N2CCN=C2c2ccc(F)c(F)c2)cc1
11 | 12.6 | 6.8 | CS(=O)(=O)c1ccc(N2CCN=C2c2cccc(Br)c2)cc1
12 | 6 | > 10 | Cc1cccc(C2=NCCN2c2ccc(S(C)(=O)=O)cc2)c1
13 | 1.5 | > 10 | Cc1cccc(C2=NCCN2c2ccc(S(N)(=O)=O)cc2)c1
14 | 0.7 | > 10 | CS(=O)(=O)c1ccc(N2CCN=C2c2cccc(F)c2)cc1
15 | 12.6 | > 10 | CS(=O)(=O)c1ccc(N2CCN=C2c2ccc(F)cc2)cc1
